Data on ten compounds can be found in ChEMBL document CHEMBL1153575, “Synthesis and in vitro anticancer activity of 2,4-azolidinedione-acetic acids derivatives” (2009).

Type in all cases: functional
The test system of one assay is RPMI-8226. In words: Cytotoxicity against human RPMI8226 cells assessed as cell growth at 10 uM after 48 hrs by sulforhodamine B assay. Particulars: RPMI-8226, 48 h, read-out: Activity. Summed up:
(§1)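 Single-dose primary screen at 10^-5 M (final) across a panel of about 60 human tumour cell lines. Cells were inoculated and preincubated 24–48 h, then the compound was added once and incubated a further 48 h. Protein was stained with sulforhodamine B and read spectrophotometrically. Percent growth is given relative to untreated control cells.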
(Sulforhodamine B stains cellular protein and so reports cell mass.)

In the next assay the test system is SR. In words: Cytotoxicity against human SR cells assessed as cell growth at 10 uM after 48 hrs by sulforhodamine B assay. Particulars: read-out: Activity. Summed up:
as §1

The subject of another assay is TK-10. Nature of the assay: Cytotoxicity against human TK10 cells assessed as cell growth at 10 uM after 48 hrs by sulforhodamine B assay. Particulars: TK-10, 48 h, read-out: Activity. Summed up: as §1
Assay [1] is described as follows: Cytotoxicity against human IGROV cells assessed as cell growth at 10 uM after 48 hrs by sulforhodamine B assay. The following applies: read-out: Activity. Summed up:
as §1

The next assay deals with ACHN. Nature of the assay: Cytotoxicity against human ACHN cells assessed as cell growth at 10 uM after 48 hrs by sulforhodamine B assay. The following applies: read-out: Activity. Summed up:
as §1

For a further assay, the system named is UO-31. In words: Cytotoxicity against human UO31 cells assessed as cell growth at 10 uM after 48 hrs by sulforhodamine B assay. The following applies: UO-31, 48 h, read-out: Activity. Put shortly:
as §1

For the next assay, the system named is OVCAR-5. In words: Cytotoxicity against human OVCAR5 cells assessed as cell growth at 10 uM after 48 hrs by sulforhodamine B assay. The following applies: OVCAR-5, 48 h, read-out: Activity. Put shortly:
as §1

The test system of another assay is HCT-116. In words: Cytotoxicity against human HCT116 cells assessed as cell growth at 10 uM after 48 hrs by sulforhodamine B assay. Particulars: HCT-116, 48 h, read-out: Activity. Put shortly:
as §1

In the next assay the test system is CAKI-1. In words: Cytotoxicity against human Caki1 cells assessed as cell growth at 10 uM after 48 hrs by sulforhodamine B assay. The following applies: CAKI-1, 48 h, read-out: Activity. Put shortly:
as §1

On to `O=C(CN1C(=O)N/C(=C\C=C\c2ccccc2)C1=O)Nc1ccccc1C(F)(F)F`, for which the growth at 10 µM in the assay on RPMI-8226 was 26.6%.

Take `NS(=O)(=O)c1ccc(NC(=O)CC2NC(=O)NC2=O)cc1` (configuration not stated): the growth at 10 µM with SR turned out to be 68.3%.

Regarding `O=C(CN1C(=O)S/C(=C\C=C\c2ccccc2)C1=O)Nc1ccccc1C(F)(F)F`, the growth at 10 µM in the assay on TK-10 was 62.5%.

With `O=C(CN1C(=O)N/C(=C\c2ccccc2)C1=O)Nc1ccc(Cl)cc1`, the growth at 10 µM in assay [1] is -3.51%; in the assay on ACHN, 1.51%; in the assay with UO-31 it was -83.1%.

As to `NS(=O)(=O)c1ccc(NC(=O)CN2C(=O)CNC2=O)cc1`, the growth at 10 µM in the assay with UO-31 turned out to be 26%.

`O=C(CN1C(=O)S/C(=C\c2ccc(Cl)cc2)C1=O)Nc1ccccc1C(F)(F)F`: the growth at 10 µM in the assay with UO-31 worked out at 75.8%.

Turning to `CN(C)c1ccc(/C=C2\SC(=O)N(CC(=O)Nc3ccccc3C(F)(F)F)C2=O)cc1`, in the assay with SR, the growth at 10 µM is 45.8%.

For the compound `COc1ccc(/C=C2\NC(=O)N(CC(=O)Nc3nccs3)C2=O)cc1`, the growth at 10 µM in the assay with OVCAR-5 amounted to 76.5%.

With `CN(C)c1ccc(/C=C2\NC(=O)N(CC(=O)Nc3ccccc3C(F)(F)F)C2=O)cc1`, the growth at 10 µM in the assay on HCT-116 came out at 31%.

As for `NS(=O)(=O)c1ccc(NC(=O)CC2SC(=O)NC2=O)cc1` (configuration not stated), the growth at 10 µM in the assay with CAKI-1 was 54.2%.
